Test results taken from ChEMBL document CHEMBL1921792, “Synthesis and anticonvulsant activity of trans- and cis-2-(2,6-dimethylphenoxy)-N-(2- or 4-hydroxycyclohexyl)acetamides and their amine analogs” (Bioorg Med Chem, 2011).
Activity calls are given as the source filed them.

What was measured:
Mus musculus [1] = test: Anticonvulsant activity in mouse assessed as protection against maximal electric shock-induced seizures at 30 mg/kg, ip after 0.5 hrs; type: functional, organism-based; parameters: dose 30 mg/kg
Outline: (§1)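 Phase I maximal electroshock screen in mice. Compound given ip as a suspension in 0.5% methylcellulose at 30, 100 or 300 mg/kg, tested at 30 min and 4 h. Small groups (1–8); result is number protected/number tested.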

Mus musculus [2] = test: Anticonvulsant activity in mouse assessed as protection against maximal electric shock-induced seizures at 30 mg/kg, ip after 4 hrs; type: functional, organism-based; parameters: dose 30 mg/kg; outline: as §1
Mus musculus [3] = test: Anticonvulsant activity against subcutaneous pentylenetetrazole-induced seizures in mouse at 30 mg/kg, ip after 0.5 hrs; type: functional, organism-based; parameters: dose 30 mg/kg
Outline: (§2)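 Phase I screen in mice. Compound given ip as a suspension in 0.5% methylcellulose, read at 30 min and 4 h. Pentylenetetrazole 85 mg/kg in 0.9% NaCl was injected sc into the posterior midline and animals watched ≥30 min. Protection meant no clonic spasm lasting ≥5 s. Groups of 1–8 animals; result is protected/tested.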

Mus musculus [4] = test: Anticonvulsant activity against subcutaneous pentylenetetrazole-induced seizures in mouse at 30 mg/kg, ip after 4 hrs; type: functional, organism-based; parameters: dose 30 mg/kg; outline: as §2
Mus musculus [5] = test: Anticonvulsant activity against subcutaneous pentylenetetrazole-induced seizures in mouse at 100 mg/kg, ip after 0.5 hrs; type: functional, organism-based; parameters: dose 100 mg/kg; outline: as §2
Mus musculus [6] = test: Anticonvulsant activity in mouse assessed as protection against maximal electric shock-induced seizures at 3 mg/kg, ip after 0.5 hrs; type: functional, organism-based; parameters: dose 3 mg/kg
Mus musculus [7] = test: Neurotoxicity in mouse assessed as inability to maintain equilibrium on rotarod at 30 mg/kg, ip after 0.5 hrs by rotarod test; type: toxicity, organism-based; parameters: dose 30 mg/kg, route intraperitoneal; conditions: in vivo
Outline: (§3)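 Drug given ip to mice as a suspension in 0.5% methylcellulose. At the stated time after dosing, each mouse was placed on a 1 inch knurled rod turning at 6 rpm. Neurotoxicity = inability to stay balanced at least 1 min in each of three trials. Scored as animals toxic/animals tested in small groups.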

Mus musculus [8] = test: Neurotoxicity in mouse assessed as inability to maintain equilibrium on rotarod at 100 mg/kg, ip after 0.5 hrs by rotarod test; type: toxicity, organism-based; parameters: dose 100 mg/kg, route intraperitoneal; conditions: in vivo; outline: as §3
Mus musculus [9] = test: Neurotoxicity in mouse assessed as inability to maintain equilibrium on rotarod at 300 mg/kg, ip after 0.5 hrs by rotarod test; type: toxicity, organism-based; parameters: dose 300 mg/kg, route intraperitoneal; conditions: in vivo; outline: as §3
Mus musculus [10] = test: Neurotoxicity in mouse assessed as inability to maintain equilibrium on rotarod at 3 mg/kg, ip after 0.5 hrs by rotarod test; type: toxicity, organism-based; parameters: dose 3 mg/kg, route intraperitoneal; conditions: in vivo
Mus musculus [11] = test: Neurotoxicity in mouse assessed as inability to maintain equilibrium on rotarod at 10 mg/kg, ip after 0.5 hrs by rotarod test; type: toxicity, organism-based; parameters: dose 10 mg/kg, route intraperitoneal; conditions: in vivo
Mus musculus [12] = test: Neurotoxicity in mouse assessed as inability to maintain equilibrium on rotarod at 30 mg/kg, ip after 4 hrs by rotarod test; type: toxicity, organism-based; parameters: dose 30 mg/kg, route intraperitoneal; conditions: in vivo; outline: as §3
[13] = Neurotoxicity in ip dosed mouse assessed as inability to maintain equilibrium on rotarod by rotarod test; type: toxicity, organism-based; conditions: in vivo
Outline: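 Mice dosed ip with a suspension in 0.5% methylcellulose, then placed on a 1 inch knurled plastic rod rotating at 6 rpm. Toxicity = failure to keep equilibrium for at least 1 min in each of three trials.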

[14] = Neurotoxicity in po dosed rat assessed as neurological deficit […]; type: toxicity, organism-based; conditions: in vivo
Outline: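 Rats dosed orally with a suspension in 0.5% methylcellulose. Neurological deficit judged by ataxia and loss of placing response and muscle tone.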

Mus musculus [15] = test: Anticonvulsant activity in ip dosed mouse assessed as protection against maximal electric shock-induced seizures; type: functional; conditions: Mus musculus, ip; read-out: ED50
Rattus norvegicus [16] = test: Anticonvulsant activity in po dosed rat assessed as protection against maximal electric shock-induced seizures; type: functional
Mus musculus [17] = species: Mus musculus; test: Protective index, ratio of TD50 for neurotoxicity in mouse to ED50 for inhibition of maximal electroshock-induced seizures in mouse; type: functional
Rattus norvegicus [18] = species: Rattus norvegicus; test: Protective index, ratio of TD50 for neurotoxicity in rat to ED50 for inhibition of maximal electroshock-induced seizures in rat; type: functional
Rattus norvegicus [19] = test: Anticonvulsant activity in rat assessed as protection against maximal electric shock-induced seizures at 30 mg/kg, po after 4 hrs; type: functional, organism-based; parameters: dose 30 mg/kg
Outline: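 MES test in rats dosed orally at 30 mg/kg as a suspension in 0.5% methylcellulose, read at 0.25–4 h. Four rats per time point; result is protected/tested.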

Rattus norvegicus [20] = test: Neurotoxicity in rat assessed as neurological deficit at 30 mg/kg, po after 0.25 hrs […]; type: toxicity, organism-based; parameters: dose 30 mg/kg, route oral; conditions: in vivo
Outline: (§4)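 Rats given the compound, suspended in 0.5% methylcellulose, by the stated route and dose. Neurological deficit was recorded at the listed times as ataxia and loss of placing response and muscle tone. Reported as number of rats showing toxicity/number tested.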

Rattus norvegicus [21] = test: Neurotoxicity in rat assessed as neurological deficit at 30 mg/kg, po after 0.5 hrs […]; type: toxicity, organism-based; parameters: dose 30 mg/kg, route oral; conditions: in vivo; outline: as §4
Rattus norvegicus [22] = test: Neurotoxicity in rat assessed as neurological deficit at 30 mg/kg, po after 1 hr […]; type: toxicity, organism-based; parameters: dose 30 mg/kg, route oral; conditions: in vivo; outline: as §4
Rattus norvegicus [23] = test: Neurotoxicity in rat assessed as neurological deficit at 30 mg/kg, po after 2 hrs […]; type: toxicity, organism-based; parameters: dose 30 mg/kg, route oral; conditions: in vivo; outline: as §4
Rattus norvegicus [24] = test: Neurotoxicity in rat assessed as neurological deficit at 30 mg/kg, po after 4 hrs by rotarod test; type: toxicity, organism-based; parameters: dose 30 mg/kg, route oral; conditions: in vivo; outline: as §4
Rattus norvegicus [25] = test: Anticonvulsant activity in rat assessed as protection against maximal electric shock-induced seizures at 30 mg/kg, ip after 0.25 hrs; type: functional, organism-based; parameters: dose 30 mg/kg
Outline: (§5)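 Time-to-peak-effect assay: MES protection read at 0.25–4 h after dosing. Mice ip (60–130 mg/kg), rats po (15 or 30 mg/kg) or ip (30 mg/kg). Groups of 4–8; result is protected/tested.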

Rattus norvegicus [26] = test: Anticonvulsant activity in rat assessed as protection against maximal electric shock-induced seizures at 30 mg/kg, ip after 0.5 hrs; type: functional, organism-based; parameters: dose 30 mg/kg; outline: as §5
Rattus norvegicus [27] = test: Anticonvulsant activity in rat assessed as protection against maximal electric shock-induced seizures at 30 mg/kg, ip after 1 hr; type: functional, organism-based; parameters: dose 30 mg/kg; outline: as §5
Rattus norvegicus [28] = test: Anticonvulsant activity in rat assessed as protection against maximal electric shock-induced seizures at 30 mg/kg, ip after 2 hrs; type: functional, organism-based; parameters: dose 30 mg/kg; outline: as §5
Rattus norvegicus [29] = test: Anticonvulsant activity in rat assessed as protection against maximal electric shock-induced seizures at 30 mg/kg, ip after 4 hrs; type: functional, organism-based; parameters: dose 30 mg/kg; outline: as §5
Rattus norvegicus [30] = test: Neurotoxicity in rat assessed as neurological deficit at 30 mg/kg, ip after 1 hr; type: toxicity, organism-based; parameters: dose 30 mg/kg, route intraperitoneal; conditions: in vivo; outline: as §4
Rattus norvegicus [31] = test: Neurotoxicity in rat assessed as neurological deficit at 30 mg/kg, ip after 2 hrs; type: toxicity, organism-based; parameters: dose 30 mg/kg, route intraperitoneal; conditions: in vivo; outline: as §4
Rattus norvegicus [32] = test: Neurotoxicity in rat assessed as neurological deficit at 30 mg/kg, ip after 4 hrs; type: toxicity, organism-based; parameters: dose 30 mg/kg, route intraperitoneal; conditions: in vivo; outline: as §4
Mus musculus [33] = test: Anticonvulsant activity against […] in mouse assessed as increase in tonic threshold at 8 mg/kg, ip by threshold tonic extension test; type: functional, organism-based; parameters: dose 8 mg/kg
Outline: (§6)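 Threshold tonic extension test in mice. The compound was given ip, then pentylenetetrazol was infused until the first twitch and the first clonus. PTZ dose was calculated from the infusion speed. Mean of 8 animals ± S.E.M.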

Mus musculus [34] = test: Anticonvulsant activity against […] in mouse assessed as increase in tonic threshold at 28 mg/kg, ip by threshold tonic extension test; type: functional, organism-based; parameters: dose 28 mg/kg; outline: as §6
Rattus norvegicus [35] = test: Anticonvulsant activity in ip dosed rat assessed as time to show peak effect of protection against maximal electric shock-induced seizures; type: functional; outline: as §5

Which Activity (Mus musculus [1]) does the source give for `Cc1cccc(C)c1OCCNC1CCCCC1O` (racemic) here?
Its Activity is “Active”.

What about the Activity (Mus musculus [2]) of the same compound?
Its Activity is “inactive”.

What about the Activity (Mus musculus [3]) of the same compound?
The Activity was “inactive”.

And the Activity (Mus musculus [4])?
Its Activity is “inactive”.

And the Activity (Mus musculus [5])?
The Activity was “inactive”.

And the Activity (Mus musculus [6])?
The Activity was “inactive”.

What about the Activity (Mus musculus [7]) of the same compound?
The Activity was “Toxic”.

And the Activity (Mus musculus [8])?
The Activity was “Toxic”.

And the Activity (Mus musculus [9])?
The Activity was “Toxic”.

What about the Activity (Mus musculus [10]) of the same compound?
The Activity was “Non-toxic”.

What about the Activity (Mus musculus [11]) of the same compound?
Its Activity is “Non-toxic”.

And the Activity (Mus musculus [12])?
The Activity was “Non-toxic”.

And the TD50 [13]?
The TD50 was 28.4 mg/kg.

And the TD50 [14]?
Its TD50 is over 500 mg/kg.

And the ED50 (Mus musculus [15])?
Its ED50 is 7.73 mg/kg.

What about the ED50 (Rattus norvegicus [16]) of the same compound?
Its ED50 is 26.2 mg/kg.

And the “Ratio TD50/ED50” value (Mus musculus [17])?
The value was 3.9.

And the “Ratio TD50/ED50” value (Rattus norvegicus [18])?
The value was over 19.06.

What about the Activity (Rattus norvegicus [19]) of the same compound?
Its Activity is “inactive”.

And the Activity (Rattus norvegicus [20])?
Its Activity is “Non-toxic”.

What about the Activity (Rattus norvegicus [21]) of the same compound?
Its Activity is “Non-toxic”.

And the Activity (Rattus norvegicus [22])?
The Activity was “Non-toxic”.

What about the Activity (Rattus norvegicus [23]) of the same compound?
The Activity was “Non-toxic”.

What about the Activity (Rattus norvegicus [24]) of the same compound?
The Activity was “Non-toxic”.

What about the Activity (Rattus norvegicus [25]) of the same compound?
Its Activity is “Active”.

And the Activity (Rattus norvegicus [26])?
Its Activity is “Active”.

What about the Activity (Rattus norvegicus [27]) of the same compound?
The Activity was “Active”.

And the Activity (Rattus norvegicus [28])?
Its Activity is “inactive”.

What about the Activity (Rattus norvegicus [29]) of the same compound?
Its Activity is “inactive”.

And the Activity (Rattus norvegicus [30])?
Its Activity is “Non-toxic”.

And the Activity (Rattus norvegicus [31])?
Its Activity is “Non-toxic”.

What about the Activity (Rattus norvegicus [32]) of the same compound?
The Activity was “Non-toxic”.

What about the Activity (Mus musculus [33]) of the same compound?
The Activity was “inactive”.

And the Activity (Mus musculus [34])?
The Activity was “inactive”.

What about the Time (Rattus norvegicus [35]) of the same compound?
Its Time is 0.25 h.
